NPY-Y2 antag: blocks the human neuropeptide Y Y2 receptor | actives 0.99% (n = 140,000) | P49146 | NPY-Y2 expressing cells, antagonist mode | inhibition, % at 2.7 µM;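 also: 0% = vehicle with agonist challenge and 100% = reference antagonist with challenge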
Insulin prom inh: TRM-6 insulin promoter activity inhibition | TRM-6 cells, insulin promoter-eGFP reporter, imaging; reporter expression induced with tamoxifen | inhibition, % at 2 µM | actives 0.9% (n = 130,000) | AID 1273;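 active = inhibition above the mean plus 3 SD, with well images judged a real hit on visual review, cut at about 60% in these data, passing the limit was not always enough; inconclusive = inhibition over the cutoff but images rejected on review; inactive = inhibition not above the cutoff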
NPY-Y1 antag: blocks the human neuropeptide Y Y1 receptor; P25929; HEK293-CNG Y1 cells, membrane potential fluorescence; NPY at EC95, then isoproterenol; inhibition, % at 3.6 µM; actives 1% (n = 200,000); AID 1040;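 active = inhibition above the campaign mean inhibition of all tested compounds plus 3 SD, cut at about 20% in these data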;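 also: 0% = DMSO wells given NPY plus isoproterenol and 100% = isoproterenol alone without NPY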
Target sequence (P25929 whole entry, looked up): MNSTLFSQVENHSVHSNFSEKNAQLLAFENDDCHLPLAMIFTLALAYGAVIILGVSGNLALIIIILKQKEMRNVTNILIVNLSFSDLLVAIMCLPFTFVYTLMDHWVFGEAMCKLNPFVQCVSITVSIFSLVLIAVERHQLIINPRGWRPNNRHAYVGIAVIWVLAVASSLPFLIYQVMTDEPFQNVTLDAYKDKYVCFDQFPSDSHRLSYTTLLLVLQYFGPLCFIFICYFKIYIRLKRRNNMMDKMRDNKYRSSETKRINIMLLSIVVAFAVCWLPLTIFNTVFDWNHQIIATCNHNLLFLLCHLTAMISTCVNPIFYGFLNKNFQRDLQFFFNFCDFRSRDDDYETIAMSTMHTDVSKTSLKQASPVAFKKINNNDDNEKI
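Test system: HEK293 cells co-expressing NPY Y1 receptor and cyclic-nucleotide gated channel; Also added: NPY (25 nM), isoproterenol (1 µM), Ro 20-1724 (25 µM); Compound dosing: one concentration, 3.6 µM, in 0.4% DMSO; Timing: dye 3 h, compound 60 min room temperature, stimulation 45 min; Technique: Membrane-potential fluorescent dye readout.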
Ins promoter up: MIN6 insulin promoter up-regulation. z-score at 5 µM. AID 1625. MIN6 insulin promoter-GFP reporter, high-content imaging; hits give high values. actives 0.3% (n = 190,000);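 active = z-score above 3 at 5 µM with at least 500 cells counted in the well; inconclusive = wells under 500 cells, flagged as cytotoxic or low count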
NPY2 pot ag: potentiates or activates human NPY-Y2 receptor; P49146; cells expressing NPY-Y2, potentiator/agonist read-out; activation, % at 3.6 µM; actives 0.45% (n = 220,000); AID 1359; in the data active = activation above about 27%;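 also: cells stimulated with NPY near EC25 plus isoproterenol at EC100; 0% = vehicle plus submaximal agonist and 100% = vehicle plus saturating agonist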
NPY1 pot ag: potentiates or activates human NPY-Y1 receptor; activation, % at 3.6 µM; NPY-Y1 expressing cells, potentiator/agonist activation; actives 0.37% (n = 220,000); in the data active = activation above about 33%, passing the limit was not always enough;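 also: cells stimulated with NPY at EC10 then isoproterenol at EC100; 0% = low agonist plus stimulus and 100% = saturating agonist plus stimulus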
NPY1 antag conf: confirmation of human neuropeptide Y receptor Y1 antagonists. actives 21% (n = 1,200). HEK293-CNG NPY-Y1, membrane potential fluorescence, cAMP; NPY challenge against isoproterenol-raised cAMP. inhibition, % at 3.6 µM. AID 1254. shares compounds with NPY-Y1 antag; in the data active = inhibition above about 20%;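 also: 0% = vehicle with agonist plus stimulus and 100% = stimulus alone without agonist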
NPY-Y2 antag ct: counter-screen for NPY-Y1 antagonists: human NPY-Y2 antagonism. shares compounds with NPY-Y1 antag. HEK293 NPY-Y2 CNG membrane potential fluorescence; cells given NPY, then isoproterenol. inhibition, % at 3.6 µM. actives 28% (n = 1,200);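 also: 0% = DMSO with agonist challenge and 100% = reference antagonist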
* marks the source's active call; other numbers are inactive results; i = inactive; ? = inconclusive; . = not tested or not shown. Shown are actives, neighbours in structure and some others; about 2.5% of the full set was active somewhere. Rule as the data show it, unless noted: active = inhibition above about 17%; inactive = the rest.

SMILES	NPY-Y2 antag	Insulin prom inh	NPY-Y1 antag	Ins promoter up	NPY2 pot ag	NPY1 pot ag	NPY1 antag conf	NPY-Y2 antag ct
CCOC(=O)C1(Cc2ccccc2)CCN(Cc2cccn2-c2nccs2)CC1	.	-70	29*	.	-10	-33	12	22*
Cc1ccc(-n2[nH]c(C)c(/C=C3/C=Nc4ccccc43)c2=O)cc1C	1	43	-3	.	5	-37	.	.
CCN(CC)CCOC(=O)/C=C/c1ccccc1OC	1	-69	21*	-0.23	10	16	-1	2
CCOc1ccc(C(C)=O)cc1CSc1nnc(-c2cccs2)n1CC1CCCO1 (configuration not stated)	5	-14	27*	-0.86	-29	-21	6	5
COc1ccc(C(CC(=O)O)NC(=O)c2sc3ccccc3c2Cl)cc1 (configuration not stated)	11	.	22*	0.49	-16	-72	12	12
Cc1ccc(C(=O)O)cc1NC(=O)CN1C(=O)C2C3c4ccccc4C(Br)(c4ccccc43)C2C1=O (configuration not stated)	-1	-7	3	0.05	2	8	.	.
Cc1[nH]c2ccccc2c1CCNC(=O)c1ccc2c(c1[N+](=O)[O-])C(=O)c1ccccc1C2=O	-5	-2	-20	0.02	22	27	.	.
Cc1ccccc1C(=O)O/N=C(\N)c1ccncc1	2	i	2	-0.17	-7	-11	.	.
COc1ccc(/C=C/CN2CCC(CO)(Cc3ccccc3Cl)CC2)cc1	.	-13	30*	.	-22	-47	13	18*
CCCCC(=O)Nc1ccccc1N1CCOCC1	.	.	3	-0.07	11	-12	.	.
O=C(CSc1nnc(-c2cccs2)n1CC1CCCO1)N1CCCC1 (configuration not stated)	.	.	-1	0.04	-2	5	.	.
O=C(CSc1ccc2c(c1)OCCO2)NCCc1ccc(Cl)cc1Cl	12	.	20*	0.98	-21	-44	8	7
COc1ccccc1C(=O)Nc1c(C)n(C)n(-c2ccccc2)c1=O	-2	.	1	-0.23	-14	5	.	.
COc1ccc(C(C(=O)NC2CCCC2)N(CC2CCCO2)C(=O)Cc2cccs2)cc1OC (configuration not stated)	.	-93	4	-0.07	3	-2	.	.
Cc1cccc(-c2nsc(SCC(=O)NCC3CCCO3)n2)c1 (configuration not stated)	.	-9	30*	0.88	-5	11	4	2
CCCCNC(=O)c1cc(C)nc2ccccc12	.	.	.	0.28	-12	18	.	.
COc1ccc(C2=CC(=O)C=CC2=O)cc1	.	.	.	-0.21	-16	7	.	.
COc1cc2c(cc1NC(=O)c1ccc(C(C)(C)C)cc1)CCCC2	10	-43	32*	0.48	-37	-73	20	45*
CCCNNC(=O)C(O)(c1cccc(C)c1)c1cccc(C)c1	10	-26	26*	-0.09	-1	-11	2	7
COCCNC(=O)CN(C(=O)CCC(=O)Nc1ccccn1)c1ccccc1F	.	-7	5	-0.04	8	19	.	.
CCNNC(=O)C(O)(c1cccc(C)c1)c1cccc(C)c1	5	.	0	0.9	4	25	.	.
CSc1nsc(SCC(=O)N2CCN(c3ccccc3)CC2)n1	14	-27	29*	0.64	-35	-45	12	7
O=C(CN1CCCCCC1)Nc1ccc(S(=O)(=O)N2CCOCC2)cc1	.	.	3	.	0	10	.	.
CC(=O)c1cc(C#N)c(SCC(=O)OC(C)(C)C)nc1C	2	.	-4	1.7	6	13	.	.
COc1ccc(C(C)(C)C)cc1S(=O)(=O)N1CCC(C(N)=O)CC1	-1	31	23*	-0.28	-4	-4	0	0
SMILES	NPY-Y2 antag	Insulin prom inh	NPY-Y1 antag	Ins promoter up	NPY2 pot ag	NPY1 pot ag	NPY1 antag conf	NPY-Y2 antag ct
CCOC(=O)C1(Cc2ccccc2)CCN(Cc2cccn2-c2cccnc2)CC1	.	.	30*	.	-8	-9	15	8
Cn1c(COc2nnc(-c3ccc(Cl)cc3)c3ccccc23)nc2ccccc21	1	0	39*	0.17	13	3	1	-1
COc1ccc(C(=O)Nc2cc3c(cc2OC)CCCC3)cc1Br	10	-3	29*	0.03	-21	-78	9	10
O=[N+]([O-])c1ccc(/C=N/NC2=NS(=O)(=O)c3ccccc32)cc1	.	5	-1	-0.34	-9	1	.	.
CCOC(=O)Cc1csc(SCC(=O)Nc2cccc(Cl)c2)n1	5	-60	2	.	-5	-8	.	.
Cc1ccccc1-c1nnn(CC(=O)NCc2ccc3c(c2)OCO3)n1	14	.	22*	0.67	-10	-43	8	9
COc1ccc(S(=O)(=O)NCC2CCCN(C(=O)c3ccccc3)C2)cc1 (configuration not stated)	.	.	-5	-0.58	4	-10	.	.
CCN(CC)S(=O)(=O)c1cccc(-c2nnc(SCCOc3ccccc3)o2)c1	15	7	24*	0.04	-20	-60	13	10
CCCCCCCC1(C)NC(=O)NC1=O (configuration not stated)	.	.	.	-0.01	-7	-8	.	.
O=C(NCC1CCCO1)c1c(O)c2cccc3c2n(c1=O)CC3 (configuration not stated)	2	-54	-7	-0.65	1	-5	.	.
Clc1ccccc1N=C1NN=C(c2cccs2)CS1	.	7	0	0.37	-8	18	.	.
CCOC(=O)C1(CC2CCCCO2)CCN(C2CCSCC2)CC1 (configuration not stated)	.	.	34*	-0.39	-16	-2	10	9
C/C=C/c1ccccc1OCc1ccc(C(=O)O)o1	14	11	22*	-0.9	-24	-25	16	12
COc1ccccc1OC(=O)c1cc(Cl)nc2ccccc12	0	.	21*	-0.31	3	-2	14	17*
Nc1cc(C(=O)c2ccccc2)ccc1[N+](=O)[O-]	.	5	6	-0.37	0	-12	.	.
Cc1cccc(C2c3[nH]c4ccccc4c3CCN2Cc2cccn2-c2ncccn2)c1 (configuration not stated)	.	.	32*	-1.6	-4	-23	14	14
COCCCNc1nc(SCc2ccccc2)nc2sc3c(c12)CCC3	2	-17	21*	1.2	-23	-71	30*	46*
CCOc1ccc(CNC(=O)c2ccc(Sc3ccc(Cl)cc3)c(NC(C)=O)c2)cc1	16	12	41*	-0.7	-35	-70	24*	20*
